Screening data deposited in PubChem BioAssay by several laboratories.
Compounds with a hit are over-represented: about 11% of the library has one in this group of screens.
M1 antag: M1 muscarinic receptor (rat) antagonism; P08482; CHO-M1 cells, Fluo-4 calcium, ACh EC80 antagonist mode; stronger effect = lower value; B-score at 10 µM; 64,000 compounds, 3.4% hits; AID 628;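 active = calcium fluorescence response, raw or row-and-column corrected B-score, differing from the plate sample mean either way at a set confidence level, mostly lower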
D1 allo mod: D1 dopamine receptor (human) allosteric modulation; P21728; HEK293 D1, CRE-luciferase, dopamine EC30 potentiation; actives deviate in either direction; B-score at 10 µM; 58,000 compounds, 5.9% hits; AID 641;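 active = luminescence count or its row- and column-corrected plate score outside the 99.7% band of the plate's sample wells, on either side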
S1P3 ag: agonists of human S1P3 receptor; Q99500; S1P3 NFAT-BLA reporter cells, agonism, FRET ratio; relative to 1 µM S1P, basal subtracted; activation, % at 4.5 µM; 60,000 compounds, 0.1% hits;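 active = activation above the screen-wide mean plus 3 SD, cut at about 4.5% in these data, passing the limit was not always enough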
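Material: Human S1P3 NFAT-BLA reporter CHO cells | Incubation: Overnight plating, 4 h compound 37 °C, 2 h substrate RT | Signal: FRET β-lactamase substrate fluorescence, excitation 405 nm, 460/535 nm emission ratio, background-subtracted | Compound: 4.5 µM final, single dose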
S1P1 ag pot: activates or potentiates agonism at human S1P1 receptor; P21453; S1P1 CRE-bla cells, forskolin, beta-lactamase FRET, potentiator mode; S1P1 agonist co-added at EC20, 2 nM; 100% = saturating reference agonist, 0% = basal; activation, % at 9.5 µM; 56,000 compounds, 0.57% hits; AID 449;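 active = activation above a cutoff set at the mean activation of all tested compounds plus 3 SD, cut at about 54% in these data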;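 note: forskolin at 4 µM as EC80 and the EC20 agonist is SEW2871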
M1 agonist: agonists of M1 muscarinic receptor; AID 626; B-score at 10 µM; CHO-M1 cells, Fluo-4 calcium fluorescence, agonist mode; stronger effect = higher value; 64,000 compounds, 3% hits;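 active = fluorescence rise, raw or as B-score row- and column-corrected plate score, outside the 99.7% band of its plate's samples, either direction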
D1 mod confirm: D1 receptor (human) allosteric modulation, confirmed. shares compounds with D1 allo mod. HEK293 D1 CRE-luciferase, dopamine EC30 potentiation; stronger effect = higher value. luminescence at 10 µM. 2,200 compounds, 88% hits;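 active = luminescence in either of two replicates above the same-plate mean plus 3 SD of the low-dose dopamine control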
D1 ag no DA: activates D1 CRE-luciferase signal without dopamine present | HEK293 D1 CRE-luciferase, luminescence, no dopamine; stronger effect = higher value | 1,900 compounds, 0.8% hits | luminescence at 10 µM | shares compounds with D1 allo mod; in the data active = luminescence above about 3900
Isoprot counter: isoproterenol response counter-screen activity for D1 modulators | shares compounds with D1 allo mod | HEK293 D1 CRE-luciferase, isoproterenol EC30 counter-screen; stronger effect = higher value | luminescence at 10 µM | 2,200 compounds, 63% hits | AID 647;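 active = luminescence in either replicate above plate mean of wells with a partly effective reference agonist dose plus 3 SD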;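 note: isoproterenol raises cAMP through native beta-adrenoceptor Gs so signal bypasses D1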
Each line names hits and unclear results; the compound was inactive in the other large screens (follow-up assays come after a bar, where shown).

CCOC(=O)c1c(C)n(Cc2ccco2)c2ccc(O)cc12	none (no result: S1P1 ag pot)
COc1cccc(-c2cc(C(F)(F)F)n3nc(C(=O)N4CCC5(CC4)OCCO5)cc3n2)c1	D1 allo mod 2.4 | D1 mod confirm 9588 | Isoprot counter inactive
COc1cccc(-c2nc(CS(=O)CC(=O)N3CCC4(CC3)OCCO4)c(C)o2)c1 (configuration not stated)	none
CCOc1cc2[nH]c(=S)n(CCCC(=O)N3CCC4(CC3)OCCO4)c(=O)c2cc1OCC	none (no result: S1P3 ag, S1P1 ag pot)
c1ccc(C2CC3CC4(CCCC4)N2O3)cc1 (configuration not stated)	none
CC1(C)CN=C(Nc2ccc(F)c(F)c2)S1	D1 allo mod 12 | D1 mod confirm 25280 | D1 ag no DA inactive | Isoprot counter 4564
CCOC(=O)c1c(C)n(Cc2ccccc2)c2ccc(OCC(O)CN3C(=O)CNC3=O)cc12 (configuration not stated)	D1 allo mod 10 | D1 mod confirm 22384 | D1 ag no DA inactive | Isoprot counter 5668
O=C(CCCOc1ccc(Cl)cc1Cl)N1CCC2(CC1)OCCO2	D1 allo mod 6.6 | D1 mod confirm 8848 | D1 ag no DA inactive | Isoprot counter 4488
NCCc1ccc(O)cc1	D1 allo mod 5.1 | D1 mod confirm 7676 | D1 ag no DA 17832 | Isoprot counter 5168
CC1(C)CC(n2[nH]c(=O)c3c2NC(=O)CSC3c2ccc(F)cc2)CCO1 (configuration not stated)	none (no result: S1P3 ag, S1P1 ag pot)
CC(=O)c1c(C)[nH]c(C(=O)N2CCC3(CC2)OCCO3)c1C	none
